The source of these data is ChEMBL document CHEMBL1641385, “Mammea E/BB, an isoprenylated dihydroxycoumarin protonophore that potently uncouples mitochondrial electron transport, disrupts hypoxic signaling in tumor cells” (J Nat Prod, 2010).

Structures are written as SMILES. The source made the active and inactive calls. The rule behind the calls is not given here.

Assay [1] has as its target T1, Hypoxia inducible factors; HIF-1-alpha, HIF-2-alpha (Homo sapiens, UniProt Q16665+Q99814). Nature of the assay: Inhibition of hypoxia-induced HIF1 activation in human T47D cells by HRE3-TK-luciferase reporter gene assay. The class given is cell-based. (In a reporter assay the amount or activity of a reporter protein is the signal.)
The target of assay [2] is T1, Hypoxia inducible factors; HIF-1-alpha, HIF-2-alpha. Put plainly: Inhibition of 1, 10-phenanthroline-induced HIF1 activation in human T47D cells by HRE3-TK-luciferase reporter gene assay. Format: cell-based.
Assay [3] relates to T47D. Put plainly: Cytotoxicity against human T47D cells. Format: cell-based.
The target in assay [4] is T1, Hypoxia inducible factors; HIF-1-alpha, HIF-2-alpha. Nature of the assay: Inhibition of hypoxia-induced HIF1 activation in human PC3 cells by HRE3-TK-luciferase reporter gene assay. The class given is cell-based. To be noted: pc-3. A digest of the protocol: (§1)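 HIF-1 activity measured with the pHRE3-TK-Luc luciferase reporter in PC-3 cells. Cycloheximide 100 µM served as the positive control. Run in triplicate, representative of two independent experiments. IC50 reported with 95% CI.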

Assay [5] shares this target. Nature of the assay: Inhibition of 1, 10-phenanthroline-induced HIF1 activation in human PC3 cells by HRE3-TK-luciferase reporter gene assay. The class given is cell-based. To be noted: pc-3. A digest of the protocol: as §1
Assay [6] shares this target. Nature of the assay: Inhibition of HIF1-mediated secreted VEGF expression in hypoxia-stimulated human T47D cells by […]. Format: cell-based. A digest of the protocol: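 T47D cells treated with compound (1, 3, 10 µM) under hypoxia (1% O2, 16 h). Secreted VEGF in conditioned medium quantified by ELISA and normalized to cellular protein (micro BCA). n = 3 from one experiment, representative of two. One-way ANOVA with Bonferroni post hoc.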

For assay [7] the target is unchanged. Put plainly: Inhibition of HIF1-mediated proliferation of hypoxia-stimulated human SK-BR-3 cells after 48 hrs by SRB assay. The class given is cell-based. The method in brief:
(§2)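 Exponentially growing cells were seeded at 30,000/well and held overnight at 37 °C in DMEM/F12 with 10% FBS and pen/strep. Compound (0.31–20 µM) was added in serum-free medium for 48 h. Viability was read by sulforhodamine B. % Inhibition = [1 − (ODtreated/ODcontrol)] × 100, from triplicate wells.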
(In SRB staining, fixed cells bind dye roughly in proportion to their protein.)

For assay [8] the target is unchanged. Put plainly: Inhibition of HIF1-mediated proliferation of hypoxia-stimulated human MDA-MB-231 cells after 48 hrs by SRB assay. Format: cell-based. A digest of the protocol:
as §2

Assay [9] shares this target. Put plainly: Inhibition of HIF1-mediated proliferation of hypoxia-stimulated human PC3 cells after 48 hrs by SRB assay. The class given is cell-based. To be noted: PC-3. A digest of the protocol:
as §2

The target is the same in assay [10]. Nature of the assay: Inhibition of HIF1-mediated proliferation of hypoxia-stimulated human T47D cells at 20 uM after 48 hrs by SRB assay. The class given is cell-based. The method in brief: as §2
For assay [11] the target is unchanged. Nature of the assay: Inhibition of HIF1-mediated proliferation of hypoxia-stimulated human SK-BR-3 cells at 20 uM after 48 hrs by SRB assay. The class given is cell-based. The method in brief:
as §2

For assay [12] the target is unchanged. Put plainly: Inhibition of HIF1-mediated proliferation of hypoxia-stimulated human MDA-MB-231 cells at 20 uM after 48 hrs by SRB assay. Format: cell-based. The method in brief:
as §2

For assay [13] the target is unchanged. Put plainly: Inhibition of HIF1-mediated proliferation of hypoxia-stimulated human PC3 cells at 20 uM after 48 hrs by SRB assay. The class given is cell-based. As to conditions: PC-3. A digest of the protocol:
as §2

Assay [14] has the same target. Put plainly: Inhibition of HIF1-mediated proliferation of hypoxia-stimulated human T47D cells at 0.31 to 20 uM after 48 hrs by SRB assay. Format: cell-based. A digest of the protocol: as §2
The target is the same in assay [15]. Nature of the assay: Inhibition of HIF1-mediated proliferation of hypoxia-stimulated human SK-BR-3 cells at 0.31 to 20 uM after 48 hrs by SRB assay. Format: cell-based. The method in brief:
as §2

Assay [16] shares this target. Put plainly: Inhibition of HIF1-mediated proliferation of hypoxia-stimulated human MDA-MB-231 cells at 0.31 to 20 uM after 48 hrs by SRB assay. Format: cell-based. The method in brief: as §2
Assay [17] has the same target. Put plainly: Inhibition of HIF1-mediated proliferation of hypoxia-stimulated human PC3 cells at 0.31 to 20 uM after 48 hrs by SRB assay. The class given is cell-based. To be noted: PC-3. The method in brief:
as §2

The target is the same in assay [18]. Nature of the assay: Inhibition of HIF1-mediated proliferation of hypoxia-stimulated human SK-BR-3 cells up to 20 uM after 16 hrs by SRB assay. The class given is cell-based. A digest of the protocol: (§3)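 Short-term viability: cells exposed to compound at up to 20 µM for 16 h under hypoxia (1% O2), then read by sulforhodamine B and expressed as % inhibition of untreated control.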

For assay [19] the target is unchanged. Nature of the assay: Inhibition of HIF1-mediated proliferation of hypoxia-stimulated human T47D cells up to 20 uM after 16 hrs by SRB assay. The class given is cell-based. A digest of the protocol: as §3
For assay [20] the target is unchanged. Put plainly: Inhibition of HIF1-mediated proliferation of hypoxia-stimulated human MDA-MB-231 cells up to 20 uM after 16 hrs by SRB assay. The class given is cell-based. The method in brief:
as §3

The target is the same in assay [21]. Put plainly: Inhibition of HIF1-mediated proliferation of hypoxia-stimulated human PC3 cells up to 20 uM after 16 hrs by SRB assay. The class given is cell-based. As to conditions: PC-3. A digest of the protocol:
as §3

The subject of assay [22] is MDA-MB-231. Nature of the assay: Inhibition of human MDA-MB-231 cell migration at 5 to 20 uM after 22 hrs under normoxic condition. The class given is functional, cell-based. The method in brief:
(§4)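 Confluent MDA-MB-231 monolayers were scratched with pipet tips. Compound (5 or 20 µM) was added for 22 h under normoxia (95% air:5% CO2) or hypoxia (1% O2:94% N2:5% CO2). Cells were then fixed, stained and imaged. Parallel viability was checked by sulforhodamine B, as % of untreated control under matching oxygen conditions.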

For assay [23], the system named is MDA-MB-231. Put plainly: Inhibition of human MDA-MB-231 cell migration at 5 to 20 uM after 22 hrs under hypoxic condition. Format: functional, cell-based. The method in brief: as §4
In assay [24] the target is T1, Hypoxia inducible factors; HIF-1-alpha, HIF-2-alpha. Put plainly: Inhibition of HIF1-mediated migration of human MDA-MB-231 cells at 20 uM by wound healing assay. Format: cell-based. A digest of the protocol:
as §4

Assay [25] deals with T47D. Put plainly: Effect on cellular respiration in human T47D cells assessed as increase in oxygen consumption at 1 uM. The class given is functional. A digest of the protocol:
(§5)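 Oxygen consumption of intact T47D cells monitored with a Clark-type electrode. Rate with compound expressed as % control (compound rate/control rate). n = 3; FCCP run as positive control.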

For assay [26], the system named is T47D. Put plainly: Effect on cellular respiration in human T47D cells assessed as decrease in oxygen consumption at 10 uM. The class given is functional. A digest of the protocol:
as §5

Assay [27] concerns T47D. Put plainly: Induction of state 4 respiration of human T47D cells. The class given is functional, cell-based. The method in brief: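 T47D respiration measured by Clark-type electrode. Oligomycin (1 µM final) added to establish state 4 respiration, then compound added at specified concentrations to test resumption of oxygen consumption; FCCP used as positive control.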

The test system of assay [28] is T47D. Nature of the assay: Effect on cellular respiration in human T47D cells assessed as increase in oxygen consumption at 1 uM in presence of mitochondrial uncoupler FCCP. Format: functional, cell-based.
Assay [29] deals with T47D. Put plainly: Effect on cellular respiration in human T47D cells assessed as decrease in oxygen consumption at 10 uM n presence of mitochondrial uncoupler FCCP. Format: functional, cell-based.
In assay [30] the test system is T47D. Nature of the assay: Decrease in mitochondrial membrane potential in human T47D cells 1 to 10 uM after 15 mins by TMRM assay. The class given is functional, cell-based. The method in brief:
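T47D cells seeded at 100,000/well on chambered coverglass overnight, then switched to TES buffer (20 mM, pH 7.3) with salts, 5 mM glucose, 0.3% BSA and 2 nM TMRM. Loaded 1 h 15 min at 37 °C, then compound added for 15 min. Live-cell epifluorescence imaging; FCCP as reference.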

Assay [31] addresses T1, Hypoxia inducible factors; HIF-1-alpha, HIF-2-alpha. To be noted: T47D, at 1 to 10 µM.

For orientation: IC50 means the point on the concentration scale where inhibition reaches its midpoint. A higher IC50 goes with weaker potency. By inhibition is commonly meant the share of the control response that was lost under treatment. For `CCC(C)C(=O)c1c(O)c(CC=C(C)C)c(O)c2c(C(CC)OC(C)=O)cc(=O)oc12` (centres undefined), the half-inhibitory concentration (IC50) in assay [1] is 0.96 µM; in [2], 0.89 µM; in the assay on T47D [3], more than 20 µM; in assay [4], 2 µM; in assay [5], 6.5 µM. Also, the inhibition entry is “Dose-dependent effect” in assay [6]; “Dose-dependent effect” in [7]; “Dose-dependent effect” in assay [8]; “Dose-dependent effect” in [9]; 54% in assay [10]; 53% in assay [11]. Also, the inhibition in [12] was determined as 52%; in assay [13] it was 40%; in assay [14], 50%; in assay [15], 50%; in assay [16] it was 50%; in assay [17] it was 40%. Also, the inhibition in assay [18] is less than 30%; in [19] it was less than 30%; in [20], less than 30%; in [21], less than 30%; in assay [24], 25%. Moreover, the result in the assay with MDA-MB-231 [22], in the assay on MDA-MB-231 [23], in the assay on T47D [27], with T47D [28] and in the assay on T47D [29] was Active. In addition, the Activity with T47D [25] is 30%. In addition, the inhibition at 10 µM in the assay with T47D [26] came to 50%. Besides, the inhibition entry in the assay on T47D [30] is “Active”. Further, in [31], the inhibition entry is “inactive”.

`N#CC(C#N)=NNc1ccc(OC(F)(F)F)cc1`: the IC50 in assay [1] was 0.51 µM; in [2], 0.31 µM. The inhibition result in [31] was “Active”.
